Laboratory results from ChEMBL document CHEMBL2429732, “Aminopyrazole-Phenylalanine Based GPR142 Agonists: Discovery of Tool Compound and in Vivo Efficacy Studies” (ACS Med Chem Lett, 2013).
The source made the active and inactive calls. The calls are words filed in the database; no cut-off is given here.

How the values were obtained:
[1] = Bioavailability in cynomolgus monkey at 2 mg/kg, sc; format: ADME, organism-based, Macaca fascicularis; settings: in vivo
[2] = Cmax in cynomolgus monkey at 2 mg/kg, sc; format: ADME, organism-based, Macaca fascicularis; design: dose 2 mg/kg, route subcutaneous; settings: in vivo
[3] = molecular target: T1, Probable G-protein coupled receptor 142 (Homo sapiens, UniProt Q7Z601); experiment: Agonist activity at human GPR142 expressed in HEK293 cells assessed as inositol phosphate accumulation using [3H]-inositol after 1 hr by scintillation counting; format: functional, cell-based
T1 sequence (Q7Z601 whole entry): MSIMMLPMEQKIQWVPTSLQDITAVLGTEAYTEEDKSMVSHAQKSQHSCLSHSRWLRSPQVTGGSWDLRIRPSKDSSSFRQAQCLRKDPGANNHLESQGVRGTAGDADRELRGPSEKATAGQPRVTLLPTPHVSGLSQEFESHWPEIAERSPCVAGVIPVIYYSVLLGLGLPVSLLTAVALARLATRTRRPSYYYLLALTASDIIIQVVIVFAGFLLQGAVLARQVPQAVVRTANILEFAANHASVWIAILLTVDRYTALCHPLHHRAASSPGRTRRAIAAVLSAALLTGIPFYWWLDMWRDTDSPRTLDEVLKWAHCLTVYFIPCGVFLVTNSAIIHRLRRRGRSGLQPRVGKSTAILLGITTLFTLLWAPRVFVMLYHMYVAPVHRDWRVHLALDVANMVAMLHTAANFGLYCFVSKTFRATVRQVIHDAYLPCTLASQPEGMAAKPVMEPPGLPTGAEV

[4] = Fraction unbound in rat plasma; format: ADME, cell-free
[5] = Oral bioavailability in cynomolgus monkey at 10 mg/kg; format: ADME, organism-based, Macaca fascicularis; settings: in vivo
In short: (§1)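 Oral dosing used the ethyl ester prodrug. All pharmacokinetic calculations were based on the parent free acid in plasma.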

[6] = Tmax in rat at 2 mg/kg, po; format: ADME, organism-based; design: dose 2 mg/kg, route oral; settings: in vivo; in short: as §1
Mus musculus [7] = experiment: Antidiabetic activity in wild type mouse assessed as reduction of plasma glucose AUC at 10 mg/kg, sc administered 15 mins before glucose challenge measured up to 90 mins; design: scale not given: the % may be the effect or the level left; settings: route subcutaneous
[8] = Volume of distribution at steady state in rat at 0.5 mg/kg, iv; format: ADME, organism-based; design: dose 0.5 mg/kg, route intravenous; settings: in vivo, read-out: Vdss
[9] = molecular target: T2, Probable G-protein coupled receptor 142 (Mus musculus) (UniProt Q7TQN9); experiment: Agonist activity at mouse GPR142 relative to tryptophan
T2 sequence (whole entry): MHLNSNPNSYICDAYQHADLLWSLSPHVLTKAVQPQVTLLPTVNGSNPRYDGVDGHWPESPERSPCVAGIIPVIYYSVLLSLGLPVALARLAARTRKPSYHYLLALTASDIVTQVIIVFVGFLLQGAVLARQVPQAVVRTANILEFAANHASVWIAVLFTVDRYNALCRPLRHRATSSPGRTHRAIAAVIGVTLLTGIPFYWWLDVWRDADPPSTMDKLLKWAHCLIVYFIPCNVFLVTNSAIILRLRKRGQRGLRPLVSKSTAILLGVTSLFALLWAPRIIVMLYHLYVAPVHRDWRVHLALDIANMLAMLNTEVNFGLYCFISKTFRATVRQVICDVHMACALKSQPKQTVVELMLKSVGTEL
In short: (§2)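 Inositol phosphate accumulation in HEK293 cells transfected with mouse or cynomolgus monkey receptor plasmid, tritiated inositol labelling, compounds in HBSS/0.01% BSA plus 10 mM LiCl, 37 °C for 1 h, SPA scintillation read-out; maximal efficacy expressed relative to tryptophan response.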

[10] = Clearance in cynomolgus monkey at 0.5 mg/kg, iv; format: ADME, organism-based, Macaca fascicularis; design: dose 0.5 mg/kg, route intravenous; settings: in vivo
[11] = Metabolic stability in rat liver microsomes assessed as compound remaining at 1 uM after 30 mins; format: ADME, Microsome; settings: read-out: Stability
Macaca fascicularis = species on record: Macaca fascicularis; experiment: Agonist activity at cynomolgus monkey GPR142 relative to tryptophan; in short: as §2
[12] = Half life in cynomolgus monkey at 0.5 mg/kg, iv; format: ADME, organism-based, Macaca fascicularis; design: dose 0.5 mg/kg, route intravenous; settings: in vivo
[13] = Agonist activity at cynomolgus monkey GPR142; design: species or system Macaca fascicularis
In short: (§3)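 HEK293 cells, plated at 25 000/well, were transiently transfected with 100 ng receptor plasmid per well. They were labelled overnight with 1.0 μCi/mL tritiated inositol in inositol-free DMEM/10% dialyzed FCS. Cells were then exposed to graded compound levels in HBSS/0.01% BSA with 10 mM LiCl for 1 h at 37 °C. Cells were lysed in cold 20 mM formic acid (5 h, 4 °C), and IP was captured on yttrium silicate SPA beads and read by scintillation counting. EC50 is the mean of three runs.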

[14] = molecular target: T2, Probable G-protein coupled receptor 142 (Mus musculus); experiment: Ex vivo agonist activity at GPR142 in wild type mouse islets assessed as stimulation of insulin secretion at 3 to 10 uM by ELISA in presence of glucose
In short: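 Islets from wild-type and GPR142 knockout mice incubated with compound at 3.0 and 10.0 μM in presence of 16.7 mM glucose; insulin secretion measured.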

Mus musculus [15] = experiment: Antidiabetic activity in mouse bearing human islets assessed as reduction of plasma glucose AUC at 10 mg/kg, sc administered 15 mins before glucose challenge measured up to 90 mins; design: scale not given: the % may be the effect or the level left; settings: route subcutaneous
[16] = Fraction unbound in human plasma; format: ADME, cell-free
Mus musculus [17] = species on record: Mus musculus; experiment: Induction of insulin secretion in GPR142-deficient mouse islets at 3 to 10 uM by ELISA in presence of glucose; format: functional
In short: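 Islets isolated from wild-type and GPR142 knockout mice were incubated with test agent at 3.0 and 10.0 μM in the presence of 16.7 mM glucose, and insulin secretion was measured.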

[18] = Metabolic stability in human liver microsomes assessed as compound remaining at 1 uM after 30 mins; format: ADME, Microsome; settings: read-out: Stability
In short: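 Compound at 1.0 μM was incubated for 30 min in human liver microsomes; percentage of intact compound remaining was determined.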

[19] = Tmax in cynomolgus monkey at 10 mg/kg, po; format: ADME, organism-based, Macaca fascicularis; design: dose 10 mg/kg, route oral; settings: in vivo; in short: as §1
Cytochrome P450 2D6 = Cytochrome P450 2D6 (Homo sapiens, UniProt P10635); experiment: Inhibition of CYP2D6 (unknown origin); format: ADME
Chain of Cytochrome P450 2D6 (P10635 whole entry): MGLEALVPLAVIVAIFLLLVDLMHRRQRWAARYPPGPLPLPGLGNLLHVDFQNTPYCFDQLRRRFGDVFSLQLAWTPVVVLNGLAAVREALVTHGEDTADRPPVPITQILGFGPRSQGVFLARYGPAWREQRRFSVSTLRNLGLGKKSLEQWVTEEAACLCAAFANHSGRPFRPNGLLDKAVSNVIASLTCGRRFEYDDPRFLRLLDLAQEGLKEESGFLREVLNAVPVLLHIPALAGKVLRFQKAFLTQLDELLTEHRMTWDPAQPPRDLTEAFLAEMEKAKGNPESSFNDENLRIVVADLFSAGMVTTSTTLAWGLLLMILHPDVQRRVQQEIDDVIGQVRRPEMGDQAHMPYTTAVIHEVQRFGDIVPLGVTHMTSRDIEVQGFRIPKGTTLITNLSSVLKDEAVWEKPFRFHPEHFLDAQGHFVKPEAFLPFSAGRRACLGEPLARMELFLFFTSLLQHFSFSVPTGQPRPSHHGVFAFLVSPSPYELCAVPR

[20] = molecular target: T3, Probable G-protein coupled receptor 142 (Mus musculus, UniProt Q7TQN9); experiment: Agonist activity at mouse GPR142; in short: as §3
T3 sequence (Q7TQN9 whole entry): T2 sequence (whole entry)

[21] = Tmax in cynomolgus monkey at 2 mg/kg, sc; format: ADME, organism-based, Macaca fascicularis; design: dose 2 mg/kg, route subcutaneous; settings: in vivo
[22] = molecular target: Voltage-gated inwardly rectifying potassium channel KCNH2 (Homo sapiens, UniProt Q12809); experiment: Inhibition of human ERG by patch clamp assay
Chain of Voltage-gated inwardly rectifying potassium channel KCNH2 (Q12809 whole entry): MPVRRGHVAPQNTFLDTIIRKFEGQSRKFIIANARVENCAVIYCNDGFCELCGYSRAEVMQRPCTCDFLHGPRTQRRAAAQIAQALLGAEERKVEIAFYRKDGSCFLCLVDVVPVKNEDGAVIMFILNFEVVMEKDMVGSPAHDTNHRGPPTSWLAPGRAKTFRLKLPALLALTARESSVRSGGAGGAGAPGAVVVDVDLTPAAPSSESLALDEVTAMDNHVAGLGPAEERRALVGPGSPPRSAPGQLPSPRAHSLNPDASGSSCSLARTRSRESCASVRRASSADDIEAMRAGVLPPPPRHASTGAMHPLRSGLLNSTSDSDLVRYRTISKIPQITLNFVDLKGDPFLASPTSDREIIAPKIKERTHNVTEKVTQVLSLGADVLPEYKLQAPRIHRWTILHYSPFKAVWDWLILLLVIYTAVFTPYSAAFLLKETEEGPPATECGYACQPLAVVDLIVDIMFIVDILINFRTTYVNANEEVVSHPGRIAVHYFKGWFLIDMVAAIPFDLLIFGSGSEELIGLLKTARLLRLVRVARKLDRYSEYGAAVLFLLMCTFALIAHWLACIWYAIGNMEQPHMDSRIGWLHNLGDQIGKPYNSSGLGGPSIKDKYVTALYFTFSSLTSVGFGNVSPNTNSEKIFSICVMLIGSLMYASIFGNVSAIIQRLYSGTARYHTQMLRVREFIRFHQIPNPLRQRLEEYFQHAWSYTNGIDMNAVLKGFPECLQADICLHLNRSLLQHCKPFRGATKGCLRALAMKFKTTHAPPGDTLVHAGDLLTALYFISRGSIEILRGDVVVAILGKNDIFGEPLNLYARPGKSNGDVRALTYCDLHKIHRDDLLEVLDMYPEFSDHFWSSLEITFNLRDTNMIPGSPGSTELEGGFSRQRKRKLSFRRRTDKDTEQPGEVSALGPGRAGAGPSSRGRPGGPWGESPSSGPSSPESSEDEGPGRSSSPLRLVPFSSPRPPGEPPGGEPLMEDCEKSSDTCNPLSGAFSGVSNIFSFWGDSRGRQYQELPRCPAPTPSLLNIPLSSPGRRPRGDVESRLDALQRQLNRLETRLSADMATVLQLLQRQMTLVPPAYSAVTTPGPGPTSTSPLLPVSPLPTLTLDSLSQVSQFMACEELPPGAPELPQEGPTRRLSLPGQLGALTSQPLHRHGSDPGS

[23] = Cmax in cynomolgus monkey at 10 mg/kg, po; format: ADME, organism-based, Macaca fascicularis; design: dose 10 mg/kg, route oral; settings: in vivo; in short: as §1
[24] = Half life in rat at 0.5 mg/kg, iv; format: ADME, organism-based; design: dose 0.5 mg/kg, route intravenous; settings: in vivo
[25] = Bioavailability in rat at 2 mg/kg, sc; format: ADME, organism-based; settings: in vivo
[26] = Cmax in rat at 2 mg/kg, sc; format: ADME, organism-based; design: dose 2 mg/kg, route subcutaneous; settings: in vivo
[27] = Clearance in rat at 0.5 mg/kg, iv; format: ADME, organism-based; design: dose 0.5 mg/kg, route intravenous; settings: in vivo
[28] = Oral bioavailability in rat at 2 mg/kg; format: ADME, organism-based; settings: in vivo; in short: as §1
[29] = Fraction unbound in cynomolgus monkey plasma; format: ADME, cell-free, Macaca fascicularis
[30] = Cmax in rat at 2 mg/kg, po; format: ADME, organism-based; design: dose 2 mg/kg, route oral; settings: in vivo; in short: as §1
[31] = Volume of distribution at steady state in cynomolgus monkey at 0.5 mg/kg, iv; format: ADME, organism-based, Macaca fascicularis; design: dose 0.5 mg/kg, route intravenous; settings: in vivo, read-out: Vdss
[32] = molecular target: T4, Nuclear receptor subfamily 1 group I member 2 (Homo sapiens, UniProt O75469); experiment: Induction of human PXR activity
T4 sequence (O75469 whole entry): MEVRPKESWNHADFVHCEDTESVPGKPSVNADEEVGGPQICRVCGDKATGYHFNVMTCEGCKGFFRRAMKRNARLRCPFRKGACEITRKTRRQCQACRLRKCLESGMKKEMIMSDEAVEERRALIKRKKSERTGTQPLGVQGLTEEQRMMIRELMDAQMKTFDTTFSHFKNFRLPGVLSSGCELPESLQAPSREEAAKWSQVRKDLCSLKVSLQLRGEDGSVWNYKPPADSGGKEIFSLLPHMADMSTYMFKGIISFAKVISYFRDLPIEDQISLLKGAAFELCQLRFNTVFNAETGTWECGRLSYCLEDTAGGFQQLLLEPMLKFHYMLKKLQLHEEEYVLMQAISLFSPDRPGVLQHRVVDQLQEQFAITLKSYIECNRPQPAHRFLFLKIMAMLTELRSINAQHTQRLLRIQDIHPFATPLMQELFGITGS

[33] = Tmax in rat at 2 mg/kg, sc; format: ADME, organism-based; design: dose 2 mg/kg, route subcutaneous; settings: in vivo
Cytochrome P450 3A4 = Cytochrome P450 3A4 (Homo sapiens, UniProt P08684); experiment: Inhibition of CYP3A4 (unknown origin); format: ADME
Chain of Cytochrome P450 3A4 (P08684 whole entry): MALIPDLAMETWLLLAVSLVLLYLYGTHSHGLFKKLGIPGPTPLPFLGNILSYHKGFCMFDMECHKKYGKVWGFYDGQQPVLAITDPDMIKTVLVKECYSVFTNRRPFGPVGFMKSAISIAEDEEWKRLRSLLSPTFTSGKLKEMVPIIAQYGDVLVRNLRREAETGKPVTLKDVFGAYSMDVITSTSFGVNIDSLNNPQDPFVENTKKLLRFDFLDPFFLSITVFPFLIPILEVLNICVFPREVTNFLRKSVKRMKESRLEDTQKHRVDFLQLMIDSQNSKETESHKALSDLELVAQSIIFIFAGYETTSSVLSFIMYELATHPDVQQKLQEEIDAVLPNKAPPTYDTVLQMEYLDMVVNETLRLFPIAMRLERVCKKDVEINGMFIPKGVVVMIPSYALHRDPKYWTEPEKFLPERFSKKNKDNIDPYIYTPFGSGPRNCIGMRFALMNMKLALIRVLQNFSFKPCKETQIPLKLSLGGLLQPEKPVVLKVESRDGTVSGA

[34] = Permeability across human Caco2 cells; format: ADME, cell-based; settings: Caco-2, read-out: permeability

bioavailability [1]: 100%
Cmax [2]: 6.3 µM
EC50 [3]: 52 nM
fraction unbound [4]: 0.01
bioavailability [5]: 6%
Tmax [6]: 0.83 h
Vd [8]: 0.29 L/kg
Emax [9]: 73%
clearance [10]: 7.33 mL/min/kg
remaining at 0.5 h, 1 µM [11]: > 90%
Emax (Macaca fascicularis): 79%
half-life [12]: 2.3 h
EC50 [13]: 79 nM
Activity [14]: Active
fraction unbound [16]: 0.16
remaining at 0.5 h, 1 µM [18]: > 90%
Tmax [19]: 4 h
IC50 (Cytochrome P450 2D6): > 30000 nM
EC50 [20]: 31 nM
Tmax [21]: 0.5 h
Cmax [23]: 0.4 µM
half-life [24]: 4.1 h
bioavailability [25]: 81%
Cmax [26]: 7.5 µM
clearance [27]: 2.5 mL/min/kg
bioavailability [28]: 3%
fraction unbound [29]: 0.1
Cmax [30]: 0.17 µM
Vd [31]: 0.33 L/kg
Activity [32]: Not Active
Tmax [33]: 0.38 h
IC50 (Cytochrome P450 3A4): > 30000 nM
Papp [34]: 0.9 ×10⁻⁶ cm/s
Structure (SMILES): Cn1nc(-c2ccncc2)cc1NC(=O)[C@H](Cc1ccccc1)NCC(=O)O
Activity (Mus musculus [7]): -25%
Activity (Mus musculus [15]): -28%
Activity (Mus musculus [17]): inactive
IC50 [22]: > 30000 nM
